Source: PubChem (Sanford-Burnham Center for Chemical Genomics)
Most compounds without a hit are left out; they make up all but 1.5% or so of the library.
CCR6 antagonist: CCR6 receptor antagonists, primary screen, cell-based, CHO-K1, luminescence, beta-arrestin, uHTS | C-C chemokine receptor type 6 (Homo sapiens), P51684 | CHO-K1 CCR6 PathHunter beta-arrestin, CCL20-stimulated | inhibition, % at 20 µM | actives 0.49% (n = 340,000);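 active = compounds whose inhibition of the agonist-driven luminescence signal at 20 µM reaches about 50%, limit read from the data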;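 also: cells stimulated with CCL20 at 14 nM final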
APJ antagonist: antagonists of human apelin receptor APJ, primary screen, CHO-K1 cells, beta-arrestin complementation, luminescence; P35414; inhibition, % at 20 µM; actives 0.32% (n = 330,000);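 active = inhibition above about 40% at 20 µM, limit read from the data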;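 also: cells challenged with 10 nM apelin-13 agonist together with compound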
CXCR6 block: CXCR6 receptor inhibitors, primary screen, cell-based, beta-arrestin, luminescence, CHO-K1 PathHunter, 1536-well | C-X-C chemokine receptor type 6 (Homo sapiens), O00574 | inhibition, % at 20 µM | actives 0.36% (n = 360,000) | AID 602244, 2012; in the data active = inhibition above about 34%, passing the limit was not always enough;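 also: antagonist mode with CXCL16 agonist at 10 nM final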
Target sequence (O00574 whole entry, looked up): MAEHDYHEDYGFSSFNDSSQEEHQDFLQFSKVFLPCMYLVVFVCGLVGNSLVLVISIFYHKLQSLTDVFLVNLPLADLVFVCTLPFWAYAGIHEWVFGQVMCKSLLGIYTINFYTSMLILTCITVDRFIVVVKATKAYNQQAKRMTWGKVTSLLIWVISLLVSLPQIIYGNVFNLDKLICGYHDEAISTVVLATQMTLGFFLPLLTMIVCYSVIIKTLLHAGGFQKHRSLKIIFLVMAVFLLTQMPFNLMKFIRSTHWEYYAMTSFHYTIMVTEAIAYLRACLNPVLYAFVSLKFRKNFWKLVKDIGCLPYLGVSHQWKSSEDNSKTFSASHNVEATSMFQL
EBI2 antag: EBI2 receptor antagonists, beta-arrestin recruitment, primary screen, cell-based, luminescence, 7a,25-OHC stimulation, uHTS; 7a,25-OHC stimulated; inhibition, % at 5 µM; actives 0.81% (n = 360,000); in the data active = inhibition above about 38%;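 also: enzyme fragment complementation signal reports receptor beta-arrestin coupling in cells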
APJ agonist: agonists of human apelin receptor APJ, primary screen, CHO-K1 cells, PathHunter beta-arrestin, luminescence; P35414; 0% DMSO wells, 100% apelin; activation, % at 20 µM; actives 0.11% (n = 330,000);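 active = activation more than six SD over the plate average, tested at 20 µM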
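assay system = CHO-K1 APJ beta-arrestin complementation cell line | input = cell density 1000 per well | dosing = compound 20 µM once, DMSO 1% | timing = compound 90 min 25 °C, reagent 1 h | measured by = luminescence from split beta-galactosidase complementation, Galacton Star/Emerald II substrate | read-out basis = APJ agonist activity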
EBI2 antag conf: EBI2 antagonist hit retest, beta-arrestin, confirmation, cell-based, single concentration, luminescence, 7a,25-OHC stimulation. shares compounds with EBI2 antag. 7a,25-OHC antagonism. inhibition, % at 5 µM. actives 29% (n = 2,400);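 active = inhibition of at least 50%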
EBI2 agonist: EBI2 agonist activity of antagonist hits, confirmation, counter-screen for EBI2 antagonist project, cell-based, single concentration, agonist mode, luminescence; shares compounds with EBI2 antag; EBI2-expressing cells, 60 min; 0% vehicle, 100% 7α,25-dihydroxycholesterol control; activation, % at 5 µM; 2,400 tested, under 10 active; AID 652000, 2013;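 active = activation of at least 50%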
bGal cs: E. coli beta-galactosidase enzyme inhibition, confirmation, counter-screen for EBI2 antagonist project, biochemical, luminescence, single concentration; shares compounds with EBI2 antag; purified beta-galactosidase, luminescent Galacton Star, 15 min; inhibition, % at 5 µM; actives 1% (n = 2,400);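 active = replicate-average signal at least 3 plate SD below neutral wells, shown as high inhibition, flagging enzyme-inhibiting false positives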;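 also: higher means stronger loss of beta-gal luminescence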
Hits are given with their value; i = inactive; nt = no result shown; ! = repeats disagree.

SMILES | CCR6 antagonist | APJ antagonist | CXCR6 block | EBI2 antag | APJ agonist | EBI2 antag conf | EBI2 agonist | bGal cs
COc1cc(OC)cc(C(=O)NNC(=O)CCNS(=O)(=O)c2ccc(Br)cc2)c1 | i | i | i | i | i | nt | nt | nt
Cc1ccc(/C=C/C(=O)c2ccc(C)cc2)cc1 | i | i | i | 61 | i | 66 | i | i
CCCCCC#CCN1CCN(C23CC4CC(CC(C4)C2)C3)CC1 | i | i | i | i | i | nt | nt | nt
CCOC(=O)C1=C(c2ccccc2)Nc2ncnn2C1c1ccc(C(=O)O)cc1 (stereo not drawn) | i | i | i | i | i | nt | nt | nt
COc1ccc(CCN2C(=O)C(Oc3ccccc3C)C2c2ccc3c(c2)OCO3)cc1OC (stereo not drawn) | i | i | i | i | i | nt | nt | nt
COc1ccc(-c2cc(-c3ccc(Br)cc3)nc3ncnn23)cc1OC | i | i | i | 60.0 | i | i | i | i
CCOC(=O)C1(Cc2ccc(OC)cc2)CCN(C(=O)CC2CCC(=O)N2)CC1 (stereo not drawn) | i | i | i | i | i | nt | nt | nt
COC(=O)C1CCN(C(=O)/C=C/c2ccc(OC)cc2)CC1 | i | i | i | 87 | i | 76 | i | i
Cc1ccc(CONC(=O)c2ccc(OC(F)F)cc2)cc1 | i | i | i | 78 | i | 71 | i | i
CC(=O)Nc1ccc(S(=O)(=O)N2CCC(C(=O)c3ccc(Cl)cc3)CC2)cc1 | i | i | i | 54 | i | i | i | i
COc1cc(NC(=O)Cc2ccccc2OC)cc(OC)c1 | i | i | i | i | i | nt | nt | nt
COc1ccc(C(=O)C(=O)N2CCC(c3ccccc3)CC2)cn1 | nt | nt | nt | 43 | nt | i | i | i
CCOc1ccc(OCC)c(NC(=O)CN(c2ccc(C)cc2)S(=O)(=O)c2c(C)noc2C)c1 | i | i | i | 72 | i | i | i | i
Cc1ccc(CCNC(=O)C23CN(Cc4ccccc4)CC2C(c2ccc([N+](=O)[O-])cc2)=NO3)cc1 (stereo not drawn) | i | i | i | 65 | i | i | i | i
C=C(C)COc1ccc(-c2nc(N)nc(C)c2-c2ccc(OC)cc2)c(O)c1 | i | i | i | 44 | i | i | i | i
Cc1ccc(S(=O)(=O)N2CCN(C(=O)CSc3ccc(Cl)cc3)CC2)cc1 | i | i | i | 92 | i | 68 | i | i
O=C(CSc1ccc(Cl)cc1)N1CCN(c2c(Cl)cccc2[N+](=O)[O-])CC1 | i | i | i | 94 | i | 86 | i | i
COc1ccc2nc(C)cc(SCC(=O)N/N=C/c3cccc4ccccc34)c2c1 | i | i | i | 46 | i | i | i | i
O=C1c2cccc3cccc(c23)C(=O)N1CCN1CCN(CC(O)COc2ccc3ccccc3c2)CC1 (stereo not drawn) | i | i | i | 49 | i | i | i | i
Nc1ccc(CC(N)c2csc(Nc3cc(Oc4ccccc4)ncn3)n2)cc1 (stereo not drawn) | nt | nt | i | i | nt | nt | nt | nt
COc1ccccc1NS(=O)(=O)c1ccc2ccccc2c1 | i | i | i | i | i | nt | nt | nt
CC(C)(C)CC(C)(C)c1ccc(O)c(Cc2ccc(Cl)cc2Cl)c1 | i | nt | i | 75 | nt | i | i | i
O=C(CSc1nnc(-c2ccc(O)cc2)n1Cc1ccccc1)NNC(=O)c1ccc(Br)cc1 | i | i | i | 89 | i | 87 | i | i
Cc1c(C(=O)Nc2ccc(Cl)cc2)c2ccccn2c1C(=O)c1ccccc1 | i | i | i | i | i | nt | nt | nt
